# According to publication PMC5696082 (Analytical biochemistry, 2017):
# Columns and labels:
# [1] = Background hydrolysis of substrates in phosphate buffer; assay type: physicochemical
# hCE3 = biological target: T1, hCE3 (Homo sapiens, UniProt Q6UWW8); test: Specific activity of hCE3 towards substrates; assay type: biochemical
# T1 sequence (Q6UWW8 27-571): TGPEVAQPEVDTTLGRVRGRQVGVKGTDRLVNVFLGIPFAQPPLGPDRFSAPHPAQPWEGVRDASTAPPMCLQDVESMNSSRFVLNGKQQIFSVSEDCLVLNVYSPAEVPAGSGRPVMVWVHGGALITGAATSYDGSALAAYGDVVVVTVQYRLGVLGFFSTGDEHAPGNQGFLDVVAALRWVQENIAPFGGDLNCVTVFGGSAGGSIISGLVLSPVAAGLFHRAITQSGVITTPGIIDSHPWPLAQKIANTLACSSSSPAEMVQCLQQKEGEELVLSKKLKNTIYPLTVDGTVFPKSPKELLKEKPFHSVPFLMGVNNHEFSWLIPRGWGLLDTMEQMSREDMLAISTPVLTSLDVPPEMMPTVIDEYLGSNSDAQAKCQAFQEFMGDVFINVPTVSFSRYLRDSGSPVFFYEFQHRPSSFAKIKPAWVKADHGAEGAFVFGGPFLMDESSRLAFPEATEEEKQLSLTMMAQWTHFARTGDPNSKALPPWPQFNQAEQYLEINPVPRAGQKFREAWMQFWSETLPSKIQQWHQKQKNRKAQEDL
# Method in brief: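 Enzymes expressed in baculovirus-infected High Five cells: hCE1 CHAPS-solubilised from the 100,000 g pellet, then DEAE-purified; hCE2/hCE3 crude soluble fraction; FAAH crude insoluble fraction. Substrate added to 50 µM final in 100 mM sodium phosphate pH 8.0, 0.1 mg/mL BSA, 1% DMSO. Fluorescence read every 30 s for ≥10 min at 37°C. Rates corrected for estimated purity: hCE1 25%, hCE2 4%, hCE3 3.5% (3% in footnotes), FAAH 6.9%. Triplicates.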
structure (smiles),measurement,setting,value
"CCCCC(C)CCC(=O)Nc1ccc(OC)nc1C (stereo not shown) [4-MOMMP, N-(6-methoxy-2-methylpyridin-3-yl)-4-methyloctanamide]","Background hydrolysis, fold lower than CMNA",[1]; phosphate buffer,200 fold
same,Rate of background hydrolysis,"[1]; phosphate buffer 100 mM, pH 8, 0.1 mg/mL BSA",0.1 pmol/min
same,hCE3 Specific activity,"hCE3; Table 3, [S] = 50 µM, 37°C, pH 8, estimated 3% purity",<1 pmol/min/µg
same,Hydrolysis Specific Activity,"hCE3; Table 6, hCE3",1.4 ± 0.4 pmol/min/µg
